Assay outcomes (PubChem)
Most compounds without a hit are left out; they make up all but 1.9% or so of the library.
ARFGAP1 inh = inhibits rat ARF GTPase activating protein 1 | Q62848 | Arfgap1-stimulated ARF1 GTP hydrolysis, GDP FP detection | inhibition, % at 16.5 µM | 0.26% of 360,000 active | AID 651572;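 active means inhibition above a per-plate limit, mean inhibition of low control wells plus 3 SD, cut at about 25% in these data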
Target sequence (Q62848 1-136 limits assumed): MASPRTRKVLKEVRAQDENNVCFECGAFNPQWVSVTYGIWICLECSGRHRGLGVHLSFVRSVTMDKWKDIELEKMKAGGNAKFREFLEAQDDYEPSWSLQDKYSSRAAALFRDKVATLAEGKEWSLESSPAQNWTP
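Assay system: Rat Arfgap1 GAP domain (His6, aa 1-136), purified enzyme | Buffer or medium: HEPES 25 mM pH 7.5, NaCl 150 mM, MgCl2, DTT | Schedule: GTP hydrolysis reaction 2 h at 25 °C | Signal: FP of antibody-bound GDP Alexa 633 tracer, ex 620/em 688 nm | Measure: Percent inhibition of Arfgap1-stimulated GTP hydrolysis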
HGIII-sPLA2 inh = Blocks human group III sPLA2 activity | QFRET BODIPY PC-A2 liposome hydrolysis, fluorescence | Q9NZ20 | 0.56% of 370,000 active | inhibition, % at 12.2 µM;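 active means inhibition above mean plus 3 SD of compounds lying within the high and low control bounds, cut at about 19% in these data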
ASAP1 GAP inh = ASAP1 ArfGAP inhibition. ASAP1-stimulated ARF1 GTP hydrolysis, GDP FP detection. 0.19% of 360,000 active. AID 624377. inhibition, % at 16.5 µM; in the data active means inhibition above about 25%
Target sequence (Q9ULH1 325-724 limits assumed): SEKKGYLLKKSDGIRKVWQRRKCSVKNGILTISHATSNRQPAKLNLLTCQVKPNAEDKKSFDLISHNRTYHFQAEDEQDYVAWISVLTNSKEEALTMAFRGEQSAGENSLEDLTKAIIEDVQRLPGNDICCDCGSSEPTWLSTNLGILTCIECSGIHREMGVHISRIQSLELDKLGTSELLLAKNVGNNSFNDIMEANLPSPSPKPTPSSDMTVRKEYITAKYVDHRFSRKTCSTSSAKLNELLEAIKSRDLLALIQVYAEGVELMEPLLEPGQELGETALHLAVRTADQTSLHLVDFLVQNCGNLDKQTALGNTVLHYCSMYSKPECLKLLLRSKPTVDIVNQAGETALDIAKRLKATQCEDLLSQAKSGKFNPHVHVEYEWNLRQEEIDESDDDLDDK
PLC-gamma1 inh = inhibitors of human phospholipase C gamma1. purified PLC-gamma1, fluorogenic substrate, fluorescence. inhibition, % at 12.2 µM. 0.84% of 370,000 active. AID 720700; in the data active means inhibition above about 9.5%
PLC-beta3 inh = PLC-beta3 (human) inhibition, primary screen | Q01970 | Purified PLC-beta3, fluorogenic substrate, fluorescence | inhibition, % at 12.2 µM | 0.18% of 370,000 active | AID 720704; in the data active means inhibition above about 11%
sPLA2 confirm = human GIII-sPLA2 inhibition, confirmation. inhibition, % at 12.2 µM. 34% of 2,000 active. shares compounds with HGIII-sPLA2 inh. recombinant hGIII-sPLA2, BODIPY PC-A2 QFRET fluorescence;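 active means mean inhibition across triplicates above the hit cutoff set in the earlier primary screen, cut at about 19% in these data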
535nm interf = counter-screen for HGIII-sPLA2 inhibitors: 535nm fluorescence interference. shares compounds with HGIII-sPLA2 inh. BODIPY FL product fluorescence interference, QFRET. inhibition, % at 12.2 µM. 8.5% of 2,000 active. AID 743282;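 active means average inhibition above the solvent-only control mean plus 3 SD, cut at about 6% in these data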
535nm interf DR = interferes with 535nm fluorescence in dose response counter-screen; shares compounds with HGIII-sPLA2 inh; BODIPY FL product fluorescence interference, cell-free; IC50, µM; 240 tested, under 10 active; AID 743455;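 active means IC50 at or below 10 µM; inactive means IC50 above 10 µM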
Of the large screens only hits and unclear results are named; the others gave an inactive call (follow-up assays come after a bar, where shown).

CC(C)c1nc2c(c(=O)c3ccccc3n2C)c(=O)n1-c1ccc(F)cc1	HGIII-sPLA2 inh 24 | sPLA2 confirm inactive | 535nm interf inactive
CCn1c(SCC(=O)Nc2cc(OC)c(OC)c(OC)c2)nnc1-c1cccs1	none
Cc1ccc(/C=N/NC(=O)CSc2nc3ccccc3c(=O)n2-c2ccccc2)s1	HGIII-sPLA2 inh 19 | sPLA2 confirm inactive | 535nm interf inactive
Cc1ccc2c(c1)C(=O)C(=O)N2CCOc1ccccc1	HGIII-sPLA2 inh 25.3 | sPLA2 confirm inactive | 535nm interf inactive
COc1ccccc1/C=C/C=N/NC(=O)c1cnccn1	none
Cc1cccc(N2CN(Cc3cccnc3)CNC2=S)c1	HGIII-sPLA2 inh 19 | sPLA2 confirm inactive | 535nm interf inactive
O=C(OCc1nc2ccccc2s1)c1cc2ccccc2oc1=O	HGIII-sPLA2 inh 22 | sPLA2 confirm inactive | 535nm interf inactive
O=C(NCCc1c[nH]c2ccccc12)OCc1cn(-c2cccc(C(F)(F)F)c2)nn1	none (no result: ARFGAP1 inh, ASAP1 GAP inh)
Cc1ccc(C2CC(=O)Oc3cc(O)ccc32)cc1 (stereo not given)	none
Cc1cccc(NC(=O)CSc2nnc(SCc3ccc(Cl)cc3)s2)c1	none (no result: ARFGAP1 inh, ASAP1 GAP inh)
Cc1ccccc1C(=O)NC(=S)Nc1ccccc1N1CCCC1	HGIII-sPLA2 inh 20.1 | sPLA2 confirm 27.1 | 535nm interf inactive
COC(=O)C1CN(Cc2cn(Cc3ccc(OC)cc3)nn2)CCS(=O)(=O)N1Cc1ccc(OC)cc1 (stereo not given)	none (no result: ARFGAP1 inh, ASAP1 GAP inh)
CCN=c1scc(C)n1/N=C/c1cc(Br)c(O)c(Br)c1	HGIII-sPLA2 inh 22 | sPLA2 confirm 21 | 535nm interf inactive
Cc1ccn(C(=O)c2ccc(NC(=O)CC(C)C)cc2)n1	HGIII-sPLA2 inh 19 | sPLA2 confirm inactive | 535nm interf inactive
Nn1c(SCC(=O)Nc2ccc(OCc3ccccc3)cc2)nnc1-c1cc(-c2ccccc2)n[nH]1	none (no result: ARFGAP1 inh, ASAP1 GAP inh)
O=C(NNC(=S)Nc1ccccc1)c1cc(Br)ccc1Cl	HGIII-sPLA2 inh 33.1 | sPLA2 confirm 27.6 | 535nm interf 6.1
COC(=O)C1=C(C)Nc2ncnn2C1c1ccccn1 (stereo not given)	none
COc1cc(C=NNc2ccc(S(=O)(=O)Nc3ccccc3C(=O)O)cc2[N+](=O)[O-])ccc1O	none
CC(C)Oc1ccc(CC(=O)NNC(=S)Nc2ccccc2)cc1	HGIII-sPLA2 inh 28.9 | sPLA2 confirm 29.5 | 535nm interf inactive | 535nm interf DR inactive
CC(=O)/C(=N\Nc1cccc(Cl)c1)Sc1nnc(-c2ccccc2)n1-c1ccccc1	HGIII-sPLA2 inh 20 | sPLA2 confirm inactive | 535nm interf inactive
O=C(Nc1ccc2ccccc2c1)NC1CCCCN(Cc2cccc(Cl)c2)C1=O (stereo not given)	none (no result: ARFGAP1 inh, ASAP1 GAP inh)
CC1CN(Cc2ccccc2)c2ccccc2NC1=S (stereo not given)	HGIII-sPLA2 inh 21.0 | sPLA2 confirm 22.5 | 535nm interf inactive
CCOc1ccccc1NC(=O)C(OC(=O)c1ccccc1O)c1ccccc1 (stereo not given)	HGIII-sPLA2 inh 22 | sPLA2 confirm inactive | 535nm interf inactive
O=C(Nc1ccc(NC(=S)NC(=O)c2cccs2)cc1)c1ccccc1	none
N#Cc1ccc(CSc2nc(N)cc(N)n2)cc1	none
COc1cc(Sc2ccc(C)cc2)c(OC)cc1N	HGIII-sPLA2 inh 21.7 | sPLA2 confirm 38.5 | 535nm interf 9.1
CN(CCCOC(=O)c1cc2ccccc2o1)C1CN(Cc2cn(Cc3ccccc3C(F)(F)F)nn2)S(=O)(=O)C1 (stereo not given)	none (no result: ARFGAP1 inh, ASAP1 GAP inh)
Cc1ccc(NC(=S)NNC(=O)c2nn(C)c(C)c2Cl)cc1	HGIII-sPLA2 inh 38 | sPLA2 confirm 48 | 535nm interf inactive | 535nm interf DR inactive
COCCn1c(SCC(=O)Nc2cc(C)nn2-c2ccccc2)nnc1-c1ccncc1	HGIII-sPLA2 inh 20.4 | sPLA2 confirm inactive | 535nm interf inactive
O=C(Cc1ccc(Nc2nc(=S)[nH]c3ccccc23)cc1)NC1CCCCC1	HGIII-sPLA2 inh 21.3 | sPLA2 confirm inactive | 535nm interf inactive
COc1cc([N+](=O)[O-])c(C(=O)N2CCOCC2)c([N+](=O)[O-])c1	HGIII-sPLA2 inh 20 | sPLA2 confirm inactive | 535nm interf inactive
COc1ccccc1C(=O)Nc1ccnn1C1CCN(CCCC2CCCC2)CC1	none
O=C(OCc1cn(Cc2ccc(Cl)cc2)nn1)N1CCOCC1	none (no result: ARFGAP1 inh, ASAP1 GAP inh)
Oc1ccccc1/C=N/Nc1nccnc1Cl	HGIII-sPLA2 inh 23.6 | sPLA2 confirm inactive | 535nm interf 8.6
COC(=O)C1CN(Cc2ccc(C)cc2)CCS(=O)(=O)N1Cc1cn(Cc2ccc(Cl)cc2)nn1 (stereo not given)	none (no result: ARFGAP1 inh, ASAP1 GAP inh)
CC(C)CCNC(=O)Cc1ccc(Nc2nc(=S)[nH]c3ccccc23)cc1	none
Cc1ccc(C=Nn2c(-c3n[nH]c4c3CCC4)n[nH]c2=S)o1	HGIII-sPLA2 inh 20.6 (no result: ARFGAP1 inh, ASAP1 GAP inh) | sPLA2 confirm inactive | 535nm interf inactive
COc1cc(/C=C/C(=O)N(C)CC(=O)Nc2ccccc2SC)cc(OC)c1OC	none
O=C(O)CC(c1ccccc1)n1cccc1 (stereo not given)	none
NNC(=O)/C(=N/Nc1ccccc1)S(=O)(=O)c1ccc(Cl)cc1	HGIII-sPLA2 inh 35 | sPLA2 confirm 47 | 535nm interf inactive | 535nm interf DR inactive
O=C(NCCc1ccccc1)c1ccc([N+](=O)[O-])cc1	none
CC(C)Oc1ccc(CC2CCC(=O)N(C)C2=O)cc1 (stereo not given)	HGIII-sPLA2 inh 20.6 | sPLA2 confirm inactive | 535nm interf inactive
CC[C@@H](CCCCCCCn1ccc2ccccc21)CCC(=O)N(c1ccccc1)c1ccccc1	none (no result: ARFGAP1 inh, ASAP1 GAP inh)
COC(=O)c1ccc(Sc2ccc(C)cc2)c(N)c1	none
O=C(NNC(=S)NC(=O)c1cccs1)c1ccc(NC(=O)c2ccccc2)cc1	HGIII-sPLA2 inh 21 | sPLA2 confirm 41 | 535nm interf inactive | 535nm interf DR inactive
CC(=O)N1CCN=C1SCc1ccccc1Cl	none
COc1cc(CC(NC(C)=O)C(=O)NC2CCN(c3c(Cc4ccccc4)c(C)nc4ncnn34)CC2)cc(OC)c1 (stereo not given)	HGIII-sPLA2 inh 22 | sPLA2 confirm inactive | 535nm interf inactive
COc1cc(CN2CCNC(=O)C2CC(=O)N(C)CCCN2CCOCC2)cc(OC)c1 (stereo not given)	none
Cc1ccc2c(c1)c(C)c(C)n2CC(O)CN1CCCCC1C (stereo not given)	HGIII-sPLA2 inh 22 | sPLA2 confirm 20 | 535nm interf inactive
CC(=O)N1CCN(c2ccc(NCc3ccc(-c4ccc(Br)cc4)o3)cc2)CC1	HGIII-sPLA2 inh 20 | sPLA2 confirm 20 | 535nm interf inactive
O=S1(=O)c2ccc(Br)cc2OC[C@@H](Cc2ccccc2)N1Cc1cn(CCC2OCCO2)nn1	none (no result: ARFGAP1 inh, ASAP1 GAP inh)
COc1ccc2nc(Nc3nc(CSc4ccc(C)cc4)cc(=O)[nH]3)nc(C)c2c1	none
CCCCOCCCNC(=O)C[C@H]1C[C@@]2(C(=O)OC)C(=C[C@H](C(C)(C)C)O[C@@H]2C)N(Cc2ccc(Cl)cc2Cl)C1=O	none (no result: ARFGAP1 inh, ASAP1 GAP inh)
O=C(CSCc1c(F)cccc1Cl)NNC(=S)NC1CCCCC1	HGIII-sPLA2 inh 21 | sPLA2 confirm inactive | 535nm interf inactive
